Results taken from ChEMBL document CHEMBL4342478, “Discovery of Potent N-Ethylurea Pyrazole Derivatives as Dual Inhibitors of Trypanosoma brucei and Trypanosoma cruzi” (ACS Med Chem Lett, 2020).
pIC50: −log10 of the molar value. Values after ≈ are worked out from the molar mass of the structure shown. Active and inactive are the calls of the source. The rule behind the calls is not given here.

Tests used:
[1] = Selectivity index, ratio of cytotoxicity against rat H9C2 cells to IC50 for antitrypanosomal activity against Trypanosoma cruzi infected in rat H9C2 cells; format: toxicity, cell-based; conditions: read-out: Selectivity Index
[2] = Selectivity index, ratio of IC50 for human HEK293 cells incubated for 69 hrs by resazurin dye based fluorescence analysis to IC50 for antitrypanosomal activity against Trypanosoma brucei brucei BS427; format: toxicity; conditions: read-out: Ratio IC50
[3] = tested on: Trypanosoma cruzi; experiment: Antitrypanosomal activity against Trypanosoma cruzi infected in rat H9C2 cells by DRAQ5 DNA dye based imaging analysis; format: functional, organism-based
Summary of the method: (§1)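 IC50 values are the mean of two independent experiments. The T. b. brucei assay uses free parasites. The T. cruzi assay uses intracellular parasites in H9c2 host cells.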

[4] = tested on: Trypanosoma brucei brucei; experiment: Antitrypanosomal activity against Trypanosoma brucei brucei BS427 after 48 hrs by resazurin dye based fluorescence assay; format: functional, organism-based; conditions: for pIC50: Trypanosoma brucei, BS427, 48 h, read-out: IC50; summary of the method: as §1
[5] = tested on: Trypanosoma brucei brucei; experiment: Antitrypanosomal activity against bloodstream form of Trypanosoma brucei brucei Lister 427; format: functional, organism-based
[6] = Selectivity index, ratio of cytotoxicity against human HEK293 cells to IC50 for antitrypanosomal activity against bloodstream form of Trypanosoma brucei brucei Lister 427; format: toxicity, cell-based; conditions: read-out: Selectivity Index
Summary of the method: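 Ratio of HEK293 cytotoxicity to the IC50 against free, non-intracellular T. b. brucei parasites. IC50 values are the average of two independent experiments.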

[7] = tested on: Leishmania donovani; experiment: AntiLeishmanial activity against amastigote form of Leishmania donovani MHOM/ET/67/L82 after 72 hrs by Alamar blue dye based fluorometric analysis; format: functional, organism-based
[8] = tested on: Plasmodium falciparum; experiment: Antiplasmodial activity against erythrocytic stage of Plasmodium falciparum after 48 hrs by [3H]-hypoxanthine incorporation assay; format: functional, organism-based
[9] = tested on: Trypanosoma brucei rhodesiense; experiment: Antitrypanosomal activity against blood stream form of Trypanosoma brucei rhodesiense STIB900 after 72 hrs by Alamar blue based fluorometric assay; format: functional, organism-based
[10] = tested on: Trypanosoma cruzi; experiment: Antitrypanosomal activity against Trypanosoma cruzi Tulahuen C2C4 trypomastigotes infected in rat L6 cells after 96 hrs by photometric analysis; format: functional, organism-based
[11] = Kinetic solubility of compound at pH 2 to 6.5 by nephelometry; format: physicochemical; conditions: buffer, read-out: Kinetic_solubility
[12] = Metabolic stability in human liver microsomes; format: ADME, Microsome
[13] = Selectivity index, ratio of cytotoxicity against mouse 3T3 cells to IC50 for antitrypanosomal activity against Trypanosoma cruzi Tulahuen C4 infected in mouse 3T3 cells; format: toxicity, cell-based; conditions: read-out: Selectivity Index
[14] = tested on: Trypanosoma cruzi; experiment: Antitrypanosomal activity against Trypanosoma cruzi Tulahuen C4 infected in mouse 3T3 cells by Hoechst/HCS CellMask green dye based assay; format: functional, organism-based; conditions: Tulahuen C4, NIH3T3
[15] = tested on: Trypanosoma cruzi; experiment: Trypanosomacidal activity against Trypanosoma cruzi strain Y trypomastigotes assessed as reduction in number of infected cells at faster rate at 20 uM measured for 24 to 96 hrs by Hoechst 33342 staining based fluorescence imaging assay; format: functional, organism-based
[16] = tested on: Trypanosoma cruzi; experiment: Trypanosomacidal activity against Trypanosoma cruzi strain Y trypomastigotes assessed as reduction in number of infected cells at 0.312 uM measured for 24 to 96 hrs by Hoechst 33342 staining based fluorescence imaging assay relative to benznidazole; format: functional
Summary of the method: (§2)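 Time-to-kill assay against intracellular T. cruzi, with test article at 0.312 or 0.078 μM. Controls were benznidazole 20 μM, posaconazole 0.04 μM and DMSO. The number of infected host cells was tracked over time after drug addition.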

[17] = tested on: Trypanosoma cruzi; experiment: Trypanosomacidal activity against Trypanosoma cruzi strain Y trypomastigotes assessed as reduction in number of infected cells at 0.312 uM measured within first 24 hrs by Hoechst 33342 staining based fluorescence imaging assay; format: functional, organism-based; summary of the method: as §2

SMILES | selectivity ratio [1] | selectivity ratio at 69 h [2] | pIC50 [3] | pIC50 [4] | other results
COc1cccc(-c2ccn(CCNC(=O)N3CCCCC3)n2)c1 | 13 | 67 | 5.40 | 5.92 | 
CC(C)(C)C(=O)NCCc1csc(-c2cccc(F)c2)n1 | 27 |  | 5.64 |  | pIC50 [5]: 6.10; selectivity ratio [6]: > 96
O=C(NCCn1ccc(-c2ccc(F)cc2F)n1)N1CCCCC1 |  | 1880 |  | 7.35 | 
O=C(NCCn1ccc(-c2ccc(Cl)cc2)n1)N1CCCCC1 | 50 | 35 | 6.00 | 5.92 | 
O=C(NCCn1ccc(-c2ccccc2)n1)c1ccccc1 | 1 | 102 | 4.30 | 6.21 | 
O=C(NCCn1ccc(-c2ccccc2)n1)C1CCCC1 | 16 | 39 | 5.49 | 5.96 | 
N#Cc1cccc(-c2ccn(CCNC(=O)N3CCCCC3)n2)c1 | 126 | 236 | 6.40 | 6.46 | 
Cc1ccc(-c2ccn(CCNC(=O)N3CCCCC3)n2)cc1 | 5 | 16 | 5.00 | 5.28 | 
O=C(NCCn1ccc(-c2ccccc2F)n1)N1CCCCC1 |  | 185 |  | 7.22 | Activity [7]: Active; Activity [8]: Active; Activity [9]: Active; Activity [10]: Active
CC(C)NC(=O)NCCn1ccc(-c2ccccc2)n1 |  | 11 |  | 5.12 | 
CCN(CC)C(=O)NCCn1ccc(-c2ccccc2)n1 | 16 | 42 | 5.49 | 5.70 | 
Cc1ccccc1-c1ccn(CCNC(=O)N2CCCCC2)n1 | 158 | 240 | 6.49 | 6.46 | 
CC(CNC(=O)N1CCCCC1)n1ccc(-c2ccccc2)n1 (stereo unspecified) | 251 | 358 | 6.70 | 6.64 | 
COc1ccc(-c2ccn(CCNC(=O)N3CCCCC3)n2)cc1 | 2 | 12 | 4.60 | 5.15 | 
O=C(NCCn1ccc(-c2ccccc2)n1)N1CCCCCC1 | 79 | 215 | 6.20 | 6.41 | 
O=C(NCCn1ccc(-c2ccc(F)cc2)n1)N1CC[C@H](F)C1 | 398 | 2450 | 6.89 | 7.49 | Activity [7]: Active; Activity [8]: Active; Activity [9]: Active; Activity [10]: Active
O=C(NCCn1ccc(-c2ccccc2)n1)N1CCOCC1 | 2 | 13 | 4.60 | 5.18 | 
O=C(NCCn1ccc(-c2ccc(F)cc2)n1)N1CC[C@@H](F)C1 | 200 | 922 | 6.60 | 7.07 | 
O=S(=O)(NCCn1ccc(-c2ccccc2)n1)c1ccccc1 | 1 |  | 4.30 |  | IC50 [4]: Not Active
Cc1cccc(-c2ccn(CCNC(=O)N3CCCCC3)n2)c1 | 158 | 232 | 6.49 | 6.44 | 

SMILES | selectivity ratio [1] | selectivity ratio at 69 h [2] | pIC50 [3] | pIC50 [4] | other results
c1ccc(CNCCn2ccc(-c3ccccc3)n2)cc1 |  |  |  |  | IC50 [4]: Not Active
O=C(NCCn1ccc(-c2ccc(F)cc2)n1)N1CCCC1 | 158 | 1060 | 6.49 | 7.12 | 
O=C(NCCn1ccc(-c2cccc(Cl)c2)n1)N1CCCCC1 | 398 | 327 | 6.89 | 6.89 | 
N#Cc1ccccc1-c1ccn(CCNC(=O)N2CCCCC2)n1 | 4 | 18 | 4.89 | 5.33 | 
O=C(NCCn1ccc(-c2ccccc2Cl)n1)N1CCCCC1 | 398 | 361 | 6.89 | 6.92 | 
CC(Cn1ccc(-c2ccccc2)n1)NC(=O)N1CCCCC1 (stereo unspecified) | 50 | 131 | 6.00 | 6.19 | 
O=C(NCCn1ccc(-c2ccc(F)c(F)c2)n1)N1CCCC1 | 501 | 3630 | 7.00 | 7.66 | solubility kinetic [11]: 12.5 to 25 µg/mL (≈ 39 to 78 µM); Activity [7]: Active; Activity [8]: Active; Activity [9]: Active; Stability [12]: Stable; Activity [10]: Active
O=C(NCCn1ccc(-c2ccc(F)c(F)c2)n1)N1CCCCC1 |  | 2910 |  | 7.57 | selectivity ratio [13]: 616; pIC50 [14]: 6.92
O=C(NCCn1ccc(-c2ccccc2)n1)N1CCCC1 |  | 128 |  | 6.19 | 
O=C(NCCn1ccc(-c2ccc(F)c(F)c2)n1)N1CC[C@@H](F)C1 | 501 | 4840 | 7.00 | 7.80 | Activity [7]: Active; Activity [8]: Active; Activity [9]: Active; Activity [10]: Active
O=C(CCn1ccc(-c2ccccc2)n1)Nc1ccccc1 |  |  |  |  | IC50 [4]: Not Active
CC(C)OC(=O)NCCn1ccc(-c2ccccc2)n1 |  | 82 |  | 6.00 | 
O=C(NCCn1ccc(-c2ccccc2)n1)N1CC[C@@H](F)C1 | 63 | 732 | 6.10 | 6.97 | 
O=C(Cn1ccnc1[N+](=O)[O-])NCc1ccccc1 |  |  |  |  | Activity [15]: Active
COc1ccccc1-c1ccn(CCNC(=O)N2CCCCC2)n1 |  | 32 |  | 5.59 | 
O=C(NCCn1ccc(-c2ccccc2)n1)N1CCCCC1 | 32 | 1350 | 6.60 | 7.22 | solubility kinetic [11]: > 20 µg/mL; Activity [7]: Active; Activity [8]: Active; fold change (FC) [16]: 36; Activity [17]: Active; Activity [9]: Active; Activity [10]: Active
O=C(NCCn1ccc(-c2cccc(F)c2)n1)N1CCCCC1 |  | 197 |  | 7.30 | Activity [7]: Active; Activity [8]: Active; Activity [9]: Active; Activity [10]: Active
O=C(NCCn1ccc(-c2ccc(F)cc2)n1)N1CCCCC1 |  | 161 |  | 7.22 | Activity [7]: Active; Activity [8]: Active; Activity [9]: Active; Stability [12]: Stable; Activity [10]: Active
N#Cc1ccc(-c2ccn(CCNC(=O)N3CCCCC3)n2)cc1 | 1 |  | 4.40 |  | 
O=C(NCCn1ccc(-c2ccccc2)n1)N1CC[C@H](F)C1 | 200 | 1300 | 6.60 | 7.21 | 
